Measured values as given in ChEMBL document CHEMBL1123507, “Antipicornavirus activity of substituted phenoxybenzenes and phenoxypyridines” (J Med Chem, 1986).
≈ marks a conversion by molar mass, not a printed value.

Columns and labels:
Enterovirus [1] = assay: Ratio of the MIC50 of 6-(4-Nitro-phenoxy)-nicotinonitrile compared to compound obtained in the same test for Rhinovirus (RV)-2; format: functional
Summary of the method: (§1)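 Relative activity was calculated as the MIC50 of the positive control 5-cyano-2-(4-nitrophenoxy)pyridine divided by the MIC50 of the test compound. Both were measured in parallel in the same HeLa CPE test (48/72 h microscopic reading) against RV-1A, RV-2 or coxsackievirus A21.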

Coxsackievirus [2] = assay: Lowest concentration to reduce viral effect by 50% or more against coxsackie virus A21; format: functional
Summary of the method: (§2)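 HeLa monolayers were seeded at (1.0-1.3) × 10^5 cells/well, grown 24 h at 36 °C in 5% CO2 to 60–75% cover, then refed with maintenance medium (1-2% heat-inactivated FCS) containing two-fold serial compound dilutions made from a 200 μg/mL stock in Me2SO/medium, with final Me2SO ≤0.1%. Cells were challenged with 10-100 TCID50 virus, and CPE was read microscopically at 48 and 72 h. MIC50 was the lowest concentration giving ≥50% CPE reduction versus virus control. Cytotoxicity was the lowest concentration causing cell death, a growth change or a morphology change in uninfected cultures.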

Enterovirus [3] = assay: Lowest concentration to reduce viral effect by 50% or more against Rhinovirus (RV)-2; format: functional; summary of the method: as §2
Enterovirus [4] = assay: Ratio of the MIC50 of 6-(4-Nitro-phenoxy)-nicotinonitrile compared to compound obtained in the same test for Rhinovirus (RV)-1A; format: functional; summary of the method: as §1
HeLa = assay: Cytotoxicity concentration in HeLa cells; format: cell-based; settings: human; summary of the method: as §2
Enterovirus [5] = assay: Lowest concentration to reduce viral effect by 50% or more against Rhinovirus (RV)-1A; format: functional; summary of the method: as §2
Coxsackievirus [6] = assay: Ratio of the MIC50 of 6-(4-Nitro-phenoxy)-nicotinonitrile compared to compound obtained in the same test for coxsackie A21; format: functional; summary of the method: as §1
Enterovirus [7] = assay: Compound was evaluated for inhibition of rhinovirus RV-Hanks 75%; format: functional
Enterovirus [8] = assay: Compound was evaluated for inhibition of rhinovirus RV-Hanks at a dose of 50 ug/mL by < 50%; format: functional

Row | SMILES | Relative activity (Enterovirus [1]) | MIC50 (Coxsackievirus [2]) [µM] | MIC50 (Enterovirus [3]) [µM] | Relative activity (Enterovirus [4]) | Toxicity (HeLa) [µM] | MIC50 (Enterovirus [5]) [µM] | Relative activity (Coxsackievirus [6]) | Inhibition (Enterovirus [7]) [%] | inhibition at 50 µg/mL (Enterovirus [8]) [%]
1 | N#Cc1cccnc1Oc1ccc(Cl)c(Cl)c1 | 1.1 | 12 (≈ 3.18 µg/mL) | 24 (≈ 6.36 µg/mL) | 0.55 | > 189 | 47 (≈ 12.5 µg/mL) | 1.1 |  | 
2 | N#Cc1cc([N+](=O)[O-])ccc1Oc1cccc(Cl)c1Cl | 50 | 8.1 (≈ 2.5 µg/mL) | 0.26 (≈ 0.0804 µg/mL) | 25 | > 65 | 0.52 (≈ 0.161 µg/mL) | 3.2 |  | 
3 | O=C(O)c1cc([N+](=O)[O-])ccc1Oc1ccc(Cl)c(Cl)c1 | 1.4 | 76.2 (≈ 25 µg/mL) | 38.1 (≈ 12.5 µg/mL) | 2.7 | 305 | 19 (≈ 6.23 µg/mL) | 0.34 |  | 
4 | CSc1ccc(Oc2ccc(Cl)c(Cl)c2)nc1 | 5.8 | 9 (≈ 2.58 µg/mL) | 9 (≈ 2.58 µg/mL) | 6.5 | 87 | 4 (≈ 1.14 µg/mL) | 4.6 |  | 
5 | Clc1ccc(Oc2ccc(Br)cn2)cc1Cl | 1.6 | 4 (≈ 1.28 µg/mL) | 16 (≈ 5.1 µg/mL) | 6.5 | 78 | 4 (≈ 1.28 µg/mL) | 6.5 |  | 
6 | N#Cc1ccnc(Oc2ccc(Cl)c(Cl)c2)c1 | 2.2 | 12 (≈ 3.18 µg/mL) | 12 (≈ 3.18 µg/mL) | 1.1 | > 189 | 24 (≈ 6.36 µg/mL) | 1.1 |  | 
7 | N#Cc1ccc(Oc2ccc(Cl)cc2)nc1 | 2 | 54 (≈ 12.5 µg/mL) | 54 (≈ 12.5 µg/mL) | 1.9 | > 433 | 54 (≈ 12.5 µg/mL) | 0.48 |  | 
8 | N#Cc1cc([N+](=O)[O-])ccc1Oc1cccc(C(F)(F)F)c1 | 25.9 | 3.9 (≈ 1.2 µg/mL) | 2 (≈ 0.616 µg/mL) | 1.6 | 41 | 8.1 (≈ 2.5 µg/mL) | 5.3 |  | 
9 | N#Cc1cc([N+](=O)[O-])ccc1Oc1ccccc1Br | 11.1 | 0.41 (≈ 0.131 µg/mL) | 0.94 (≈ 0.3 µg/mL) | 12.9 | > 31 | 1.6 (≈ 0.511 µg/mL) | 3.3 |  | 
10 | N#Cc1cc([N+](=O)[O-])ccc1Oc1cccc2ccccc12 | 11.8 | 10.8 (≈ 3.14 µg/mL) | 1.1 (≈ 0.319 µg/mL) | 6 | > 172 | 4.3 (≈ 1.25 µg/mL) | 1.2 |  | 
11 | Cc1ccc(Oc2ccc(C#N)cn2)cc1 | 1.7 | 60 (≈ 12.6 µg/mL) | 30 (≈ 6.31 µg/mL) | 0.43 | 476 | 60 (≈ 12.6 µg/mL) | 0.43 |  | 
12 | N#Cc1ccc(Oc2ccc(Cl)c(Cl)c2)cc1 | 2.7 | 2.3 (≈ 0.607 µg/mL) | 9.5 (≈ 2.51 µg/mL) | 2.7 | 24 | 9.5 (≈ 2.51 µg/mL) | 11.3 |  | 
13 | N#Cc1cc([N+](=O)[O-])ccc1Oc1ccccc1 | 3.8 | 2.7 (≈ 0.649 µg/mL) | 5.4 (≈ 1.3 µg/mL) | 3.8 | > 42 | 5.4 (≈ 1.3 µg/mL) | 0.96 |  | 
14 | COc1ccc(Oc2ccc([N+](=O)[O-])cc2C#N)cc1 | 2.2 | 5.7 (≈ 1.54 µg/mL) | 11.6 (≈ 3.13 µg/mL) | 0.56 | 93 | 46.3 (≈ 12.5 µg/mL) | 2.2 |  | 
15 | O=[N+]([O-])c1ccc(Oc2ccc(Cl)c(Cl)c2)cc1 | 2.4 | 0.88 (≈ 0.25 µg/mL) | 22 (≈ 6.25 µg/mL) | 5.6 | 352 | 4.6 (≈ 1.31 µg/mL) | 5.9 | 65 | 30
16 | CS(=O)(=O)c1ccc(Oc2ccc(Cl)c(Cl)c2)cc1 | 32.8 | 4.1 (≈ 1.3 µg/mL) | 0.79 (≈ 0.251 µg/mL) | 32.8 | 158 | 0.79 (≈ 0.251 µg/mL) | 3.2 | 85 | 10
17 | N#Cc1cc([N+](=O)[O-])ccc1Oc1ccccc1Cl | 4.6 | 5.7 (≈ 1.57 µg/mL) | 4.5 (≈ 1.24 µg/mL) | 4.6 | 45 | 4.5 (≈ 1.24 µg/mL) | 2.38 |  | 
